# Compound activity: PubChem BioAssay, Broad Institute
# Rows were chosen to be rich in hits. Some 3% of all compounds tested hit in one or more screens of this group.
# Statin myotox sup – suppression of simvastatin myotoxicity; C2C12 myotubes + simvastatin, ATP luminescence, 48 h; scaled: DMSO 0, geranylgeraniol control 100; rescue of ATP level, % at 7.49 µM; 0.78% of 330,000 active; AID 602340;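 active = mean ATP rescue above about 67%, or every replicate alone reaching that limit, limit read from the data, passing the limit was not always enough; inconclusive = no clear call, values can overlap the other calls; inactive = mean under the limit and some replicate under it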;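 also: myotubes were challenged with 10 µM simvastatin during compound exposure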
# Cneo AK release – causes C. neoformans cell lysis. adenylate kinase release luminescence, 4 h; normalised: neutral wells 0, clomiphene wells 100. lysis activity, % at 15 µM. 0.2% of 360,000 active. AID 651654;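 active = mean lysis activity across replicates of at least 80%, whatever share of replicates individually reach that level; inactive = mean lysis activity below 80%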
#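 Test system: log-phase Cryptococcus neoformans yeast cells; Quantity: yeast cell density of 5 × 10^6 cells/mL; Buffer or medium: YPD; Doses: single compound concentration per well; Timing: 4 h at 37 °C static, read 1 h later; Measured by: AK luminescence; Read-out basis: lysis from increased AK signal; Control set: Clomiphene as positive control.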
# PGC1a acetyl inh – lowers PGC1a acetylation signal in U2OS cells; AlphaScreen anti-acetyl-lysine; with virally co-expressed GCN5 acetyltransferase; inhibition, % at 15.6 µM; 0.17% of 350,000 active;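 active = every replicate shows inhibition of at least 40%; inconclusive = mean inhibition at least 40% but some replicate below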;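 also: 0% = neutral control wells and 100% = positive control wells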
# Ecoli rRNA inh – inhibits bacterial ribosomal RNA function over humanized ribosomes; E. coli WT GFP vs humanized-ribosome RFP mutants, fluorescence, 24 h; hits give low values; DMSO median 0, no signal -100; GFP signal change (wild-type ribosome), % (test concentration not listed); 1.6% of 350,000 active; AID 720706;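 active = significant combined selectivity score with lowered wild-type GFP, culture density cut under 30%, mutant RFP and density less affected; inactive = any of these conditions unmet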
# S100A4 inh HTS – blocks human S100A4 binding to myosin IIA peptide | S100A4/TAMRA-MyoIIA peptide fluorescence polarization | inhibition, % at 10.7 µM | 0.14% of 360,000 active;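 active = mean inhibition of at least 70% across replicates, with every replicate also reaching that level; inconclusive = mean inhibition reaches 70% but some replicates fall short; inactive = mean inhibition below 70%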
# Target sequence (P26447 whole entry, looked up): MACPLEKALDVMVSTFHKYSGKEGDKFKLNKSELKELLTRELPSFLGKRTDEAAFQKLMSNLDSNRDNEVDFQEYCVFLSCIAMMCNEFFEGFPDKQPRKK
#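 incubation = readout 5 min after mixing, signal stable up to 60 min | system = S100A4 monomer protein | buffer or medium = HEPES pH 7.2 with CaCl2, KCl, NaCl, DTT, Triton | benchmarks = neutral control DMSO, positive control TFP | also added = fluorescent myosin IIA peptide, 5 nM | compound dosing = one concentration per compound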
# SIRT5 inh – sirtuin-5 (human) deacylase inhibition. Q9NXA8. Purified SirT5, succinyl-peptide AMC, trypsin-coupled fluorescence. inhibition, % at 15 µM. 1.1% of 330,000 active. AID 652115; in the data active = inhibition above about 15%; inconclusive = no clear call, values can overlap the other calls
# Target sequence (Q9NXA8 whole entry, looked up): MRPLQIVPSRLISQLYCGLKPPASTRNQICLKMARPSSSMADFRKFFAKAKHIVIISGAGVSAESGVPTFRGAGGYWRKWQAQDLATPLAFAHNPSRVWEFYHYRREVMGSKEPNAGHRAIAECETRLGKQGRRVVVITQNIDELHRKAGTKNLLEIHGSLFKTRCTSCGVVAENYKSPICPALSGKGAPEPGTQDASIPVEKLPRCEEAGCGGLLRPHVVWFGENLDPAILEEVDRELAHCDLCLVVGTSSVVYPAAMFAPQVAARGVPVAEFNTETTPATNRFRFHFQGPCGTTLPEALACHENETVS
# HepG2 tox – HepG2 cell cytotoxicity | 30 tested, under 10 active | shares compounds with Ecoli rRNA inh | activity change, negative = cytotoxicity, unspecified at 26 µM | AID 743480 | HepG2 viability, ATP luminescence, 72 h;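 active = compounds whose fitted half-maximal signal-loss concentration is at most twice their highest valid dose; inconclusive = flat curve with 30 to 70% signal loss, or poor fit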
# AID977621 – growth inhibition of wild-type GFP E. coli, dose response, H69 mutant RFP, cherry-pick; shares compounds with Ecoli rRNA inh; E. coli wild-type GFP strain growth, fluorescence, 24 h; activity change, negative = inhibition at 50 µM; 1,900 tested, under 10 active; AID 977621;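 active = Wild-type ribosome reporter drop at least double the humanized mutant ribosome reporter drop, growth loss under a set limit; inconclusive = no clear call, values can overlap the other calls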;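 also: wild-type GFP and H69 mutant RFP strains grown together 50/50 in each well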
# AID977628 – growth of wild-type and h24-humanized E. coli strains – h24 mutant RFP vs wild-type GFP, cherry-pick, dose response; shares compounds with Ecoli rRNA inh; E. coli WT GFP strain growth, fluorescence, 24 h; activity change, negative = inhibition at 50 µM; 1,900 tested, under 10 active; AID 977628;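 active = compound lowering the normal-ribosome reporter at least twice as much as the humanized-ribosome reporter, growth loss under a set limit; inconclusive = no clear call, values can overlap the other calls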;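 also: wild-type GFP and h24 humanized RFP strains co-cultured 1 to 1 per well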
# Numbers without * were called inactive; ? = inconclusive; nt = no result shown.
SMILES,Statin myotox sup,Cneo AK release,PGC1a acetyl inh,Ecoli rRNA inh,S100A4 inh HTS,SIRT5 inh,AID977621,AID977628,others
C[C@H](CO)N1C[C@H](C)[C@H](CN(C)CC2CC2)OCCCC[C@H](C)Oc2ccc(NC(=O)Nc3ccc(C(F)(F)F)cc3)cc2C1=O,nt,nt,3.7,-4.8,0.1,nt,nt,nt,
C[C@@H]1CN([C@H](C)CO)C(=O)c2cc(NC(=O)C3CCCCC3)ccc2O[C@@H](C)CCCCO[C@@H]1CN(C)S(=O)(=O)c1ccccc1,nt,-1.1,3.7,-0.3,-2.7,8.4,nt,nt,
Oc1ccc(-c2csc(Nc3ncccn3)n2)cc1,13.0,nt,5.0,-16.6*,-2.8,-3.1,-20.6,-15.2,
Nc1ccccc1Sc1c[nH]c2ccccc12,58.3,10.5,-29.9,-25.6*,-6.0,0.9,-0.733,-11.4,
Cc1ccoc1C(=O)Nc1ccc2ccccc2c1,-45.8,-2.7,nt,-20.2*,-3.5,0.6,-5.74,nt,
CC(C)NC(=O)N(C)C[C@H]1Oc2ccc(NS(=O)(=O)c3cccs3)cc2C(=O)N([C@H](C)CO)C[C@H]1C,nt,nt,-2.3,-3.5,nt,nt,nt,nt,
Cc1nn(CC(=O)OCCOc2ccc(Br)cc2)c(C)c1[N+](=O)[O-],nt,nt,8.0,-24.6*,-3.5,-3.6,-12.3,?,
COc1ccc(NC(=O)c2nc[nH]c2C(=O)N(C)Cc2ccccc2)cc1,13.9,-1.1,2.2,-19.1*,-2.1,-1.2,?,nt,
O=C(Nc1cccc(Cl)c1)N1C[C@H]2[C@@H](c3ccccc31)[C@H](CO)N2Cc1ccncc1,-27.4,-11.1,-0.7,-29.3*,7.9,-0.1,nt,?,
CC(NC(=O)c1ccncc1)c1ccc(Cl)cc1Cl (stereo not drawn),-1.6,-1.0,-10.1,-33.2*,-7.1,-2.8,-2.21,-7.25,
O=C(O)c1ccccc1-c1ccccc1C(=O)Nc1ccc2c(c1)CCC2,9.7,-0.5,9.4,-21.4*,-0.4,1.6,-11.6,nt,
COc1ccccc1-c1noc2ncnc(Nc3ccccc3C)c12,-8.4,-1.0,-5.7,-26.6*,-5.6,0.2,-6.93,-17,
CC(C)Cn1c(=O)c2ccccc2c2ccccc2c1=O,4.9,-0.6,-7.0,-27.9*,-3.6,-3.2,-5.06,nt,
C[C@H]1CN([C@@H](C)CO)C(=O)c2cc(C3=CCCCC3)cnc2O[C@H]1CN(C)C(=O)c1ccc2c(c1)OCO2,10.8,55.7,-0.2,7.4,-13.0,-1.6,nt,nt,
COC(=O)[C@H]1[C@H](CO)[C@H]2Cn3c(ccc(/C=C/c4ccccc4)c3=O)[C@H]2N1C(=O)CC1CC1,-23.4,nt,-5.9,-2.6,nt,nt,nt,nt,
COc1ccc(C(=O)C[n+]2ccc3c(c2)nc(-c2cc(OC)c(OC)cc2OC)n3C)cc1,-46.9,1.7,4.6,-27.9*,-0.5,1.4,?,-9.97,
CC(C)NC(=O)N(C)C[C@@H]1Oc2ccc(NS(C)(=O)=O)cc2C(=O)N(C)C[C@H]1C,nt,nt,nt,1.2,nt,nt,nt,nt,
COc1cccc(NC(=O)N(C)C[C@@H]2Oc3ncc(C#Cc4ccc(F)cc4)cc3C(=O)N([C@H](C)CO)C[C@H]2C)c1,59.1,0.7,-0.2,-7.0,5.4,8.5,nt,nt,
COc1cccc(CNC(=O)CCSCc2ccccc2F)c1,nt,nt,-18.5,-28.8*,0.3,-1.8,-10.6,nt,
O=C(O)C[C@H]1C[C@@H]2c3cc(NC(=O)Nc4ccccc4F)ccc3O[C@@H]2[C@@H](CO)O1,1.3,-1.9,5.0,2.1,5.5,5.0,nt,nt,
Cn1c(CCN2CCOCC2)nc2cc(NC(=O)c3cccs3)ccc21,nt,nt,-9.3,-18.1*,-1.5,2.1,-9.78,?,
CCc1cc(C(=O)N2CCCC(C(=O)c3cccc4ccccc34)C2)n(C)n1 (stereo not drawn),nt,nt,nt,-26.0*,-7.3,0.6,-6.84,nt,
Cc1ccc(NC(=O)CCCSc2ccccc2)cc1S(=O)(=O)N1CCOCC1,15.4,-1.4,0.3,-24.4*,3.9,-1.2,-19.3,nt,
